Assays:
[1] = Displacement of [3H]-DTG from Sigma2 receptor in Dunkin Hartley guinea pig brain membrane after 120 mins by liquid scintillation counting analysis in presence of sigma1 blocker (+)-SKF-10047; design: species or system Cavia porcellus
Summary of the method: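 Guinea pig brain P2 membranes incubated with 3 nM [³H]-DTG plus 400 nM (+)-SKF-10047 to block σ1 sites, Tris-HCl pH 8.0, 25 °C for 120 min; nonspecific binding with DTG. Filtration on PEI-presoaked GF/B filters, scintillation counting. […] At least three experiments.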

[2] = molecular target: Sigma non-opioid intracellular receptor 1 (Cavia porcellus, UniProt Q60492); test: Displacement of [3H]-(+)-pentazocine from Sigma1 receptor in Dunkin Hartley guinea pig brain membrane after 180 mins by liquid scintillation counting analysis
Sigma non-opioid intracellular receptor 1, sequence (Q60492 whole entry): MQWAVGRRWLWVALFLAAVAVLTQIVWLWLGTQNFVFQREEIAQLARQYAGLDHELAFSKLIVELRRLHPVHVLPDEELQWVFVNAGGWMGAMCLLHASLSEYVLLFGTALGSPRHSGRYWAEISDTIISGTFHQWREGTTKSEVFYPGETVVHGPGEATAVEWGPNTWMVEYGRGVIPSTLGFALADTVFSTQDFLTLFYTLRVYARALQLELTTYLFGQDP
Summary of the method: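 Guinea pig brain (minus cerebellum) P2 membranes in Tris-HCl. Incubated with [³H]-(+)-pentazocine (4.0 nM solution added) in pH 8.0 buffer, 25 °C for 180 min; nonspecific binding with haloperidol. Filtered through PEI-presoaked GF/B filters; scintillation counting. Compounds in 5% DMSO, six concentrations (10⁻⁵–10⁻¹⁰ M). […] At least three experiments.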

Cavia porcellus = species: Cavia porcellus; test: Selectivity ratio of Ki for Sigma2 receptor in Dunkin Hartley guinea pig brain membrane to Ki for Sigma1 receptor in Dunkin Hartley guinea pig brain membrane
Summary of the method: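 Guinea pig brain P2 membranes, minus cerebellum. σ1: [3H]-(+)-pentazocine, haloperidol for nonspecific binding, 25 °C for 180 min. σ2: 3 nM [3H]-DTG with 400 nM (+)-SKF-10047 masking σ1, DTG for nonspecific binding, 25 °C for 120 min. Six concentrations, 10⁻⁵ to 10⁻¹⁰. Filter-bound radioactivity counted. Hill-fit IC50 converted by Cheng–Prusoff, at least three experiments each; ratio σ2 Ki/σ1 Ki.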

[3] = molecular target: Voltage-gated inwardly rectifying potassium channel KCNH2 (Homo sapiens, UniProt Q12809); test: Inhibition of human ERG expressed in HEK293 cells assessed as tail current at -50 mV holding potential by whole-cell patch clamp method
Voltage-gated inwardly rectifying potassium channel KCNH2, sequence (Q12809 whole entry): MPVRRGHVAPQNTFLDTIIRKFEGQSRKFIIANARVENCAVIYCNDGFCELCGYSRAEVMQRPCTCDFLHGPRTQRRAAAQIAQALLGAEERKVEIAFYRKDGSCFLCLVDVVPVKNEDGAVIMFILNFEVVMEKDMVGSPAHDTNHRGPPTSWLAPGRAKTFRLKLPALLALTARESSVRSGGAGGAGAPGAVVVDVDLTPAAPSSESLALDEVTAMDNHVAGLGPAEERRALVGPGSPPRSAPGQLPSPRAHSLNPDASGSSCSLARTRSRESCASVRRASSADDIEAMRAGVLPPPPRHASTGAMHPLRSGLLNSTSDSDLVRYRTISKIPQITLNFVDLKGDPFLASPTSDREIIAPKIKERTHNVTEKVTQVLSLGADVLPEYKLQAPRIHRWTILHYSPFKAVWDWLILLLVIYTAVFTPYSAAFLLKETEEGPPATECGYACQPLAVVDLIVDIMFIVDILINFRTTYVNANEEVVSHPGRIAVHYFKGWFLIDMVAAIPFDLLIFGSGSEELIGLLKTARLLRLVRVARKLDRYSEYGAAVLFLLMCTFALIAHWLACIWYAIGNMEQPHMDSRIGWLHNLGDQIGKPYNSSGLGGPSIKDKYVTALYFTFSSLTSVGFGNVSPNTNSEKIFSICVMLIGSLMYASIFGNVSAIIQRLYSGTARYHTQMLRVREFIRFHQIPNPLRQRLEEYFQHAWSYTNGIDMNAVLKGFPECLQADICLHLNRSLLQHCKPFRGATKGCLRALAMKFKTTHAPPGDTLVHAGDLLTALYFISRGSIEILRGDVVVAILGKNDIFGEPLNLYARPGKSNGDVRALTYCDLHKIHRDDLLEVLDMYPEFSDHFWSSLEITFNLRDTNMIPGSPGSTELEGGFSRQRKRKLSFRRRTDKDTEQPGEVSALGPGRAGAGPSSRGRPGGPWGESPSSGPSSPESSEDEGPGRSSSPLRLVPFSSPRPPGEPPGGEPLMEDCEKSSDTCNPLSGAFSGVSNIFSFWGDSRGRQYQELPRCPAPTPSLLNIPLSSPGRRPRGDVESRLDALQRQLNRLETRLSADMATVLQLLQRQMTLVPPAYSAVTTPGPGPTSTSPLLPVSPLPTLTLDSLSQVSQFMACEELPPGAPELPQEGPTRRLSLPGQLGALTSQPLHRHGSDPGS

[4] = Acute toxicity in po dosed Kun Ming mouse assessed as mortality after 24 hrs; type: organism-based; settings: in vivo
Summary of the method: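 Mice, 10 per group, given a single oral dose (10 mL/kg) of 0.5% methylcellulose vehicle or test compound at 200, 500, 1000, 1500 or 2000 mg/kg. Survivors were counted 24 h after dosing and percent mortality per group was calculated. LD50 was derived by statistical analysis.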

Mus musculus [5] = test: Antiallodynic activity in Kun Ming mouse assessed as paw licking time at 160 mg/kg, ig administered 15 mins prior to formalin challenge measured after15 to 45 mins post formalin dosing; type: functional
Summary of the method: (§1)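 Mice received 20 μL of 2.5% formalin (0.92% formaldehyde) in the dorsal right hind paw. Time spent licking or biting the paw was scored at 0–5 min (phase I) and 15–45 min (phase II), with a mirror behind the glass cylinder. Vehicle was 30% PEG 400 at 10 mL/kg, given 15 min before formalin. n = 10–12 per group. % antinociception = (LT_V − LT_D)/LT_V × 100.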

Mus musculus [6] = test: Antiallodynic activity in Kun Ming mouse assessed as paw biting time at 160 mg/kg, ig administered 15 mins prior to formalin challenge measured after 15 to 45 mins post formalin dosing; type: functional; summary of the method: as §1
Mus musculus [7] = test: Toxicity in Kun Ming mouse assessed as reduction in the permanence time on the rotating rod at 80 mg/kg, ig measured after 30 to 120 mins by rotarod test; type: organism-based; settings: in vivo, po
Summary of the method: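 Mice were pre-trained; any that could not stay 300 s on the rod at 10 rpm were excluded. Latency to fall from the rod rotating at 10 rpm was recorded 30, 60, 90 and 120 min after intragastric dosing. 8–10 mice per group.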

Ki [1] [nM]	Ki [2] [nM]	Ratio Ki (Cavia porcellus)	SMILES	IC50 [3] [nM]	LD50 at 24 h [4] [mg/kg]	Time (Mus musculus [5]) [s]	Time (Mus musculus [6]) [s]	Activity (Mus musculus [7])
1620	48	33.6	O=c1ccc(OCCCN2CCCCC2)nn1-c1cccc(Cl)c1Cl	–	–	–	–	–
934	104	8.9	O=c1c2c(c(OCCCN3CCCCC3)nn1-c1ccc(Cl)c(Cl)c1)CCCC2	–	–	–	–	–
1550	61.6	25.1	Cc1ccc(-n2nc(OCCCN3CCC(C)CC3)ccc2=O)cc1	–	–	–	–	–
1070	21.4	50.2	O=c1ccc(OCCCN2CCCCC2)nn1-c1ccccc1	–	–	–	–	–
620	40.1	15.5	CCN1CCN(CCCOc2ccc(=O)n(-c3ccccc3)n2)CC1	–	–	–	–	–
1430	66.6	21.4	Cc1c(OCCCN2CCCCC2)nn(-c2ccc(Cl)c(Cl)c2)c(=O)c1C	–	–	–	–	–
> 2000	17	–	O=c1ccc(OCCCN2CCCCC2)nn1-c1ccc(F)cc1	–	–	–	–	–
1280	69	18.6	Cc1ccc(-n2nc(OCCCN3CCCCC3)ccc2=O)cc1	–	–	–	–	–
502	66.3	7.6	O=c1ccc(OCCCN2CCOCC2)nn1-c1ccccc1	–	–	–	–	–
1300	30	43.3	O=c1ccc(OCCCN2CCCCC2)nn1-c1cc(Cl)cc(Cl)c1	–	–	–	–	–
508	30.3	16.8	CN1CCCN(CCCOc2ccc(=O)n(-c3ccccc3)n2)CC1	–	–	–	–	–
902	45	20	O=c1ccc(OCCCN2CCCCC2)nn1-c1cc(Cl)ccc1Cl	–	–	–	–	–
809	25	32.3	O=c1ccc(OCCCN2CCCCC2)nn1-c1ccc(Cl)cc1Cl	–	–	–	–	–
1440	143	10.1	CC1CCN(CCCCOc2ccc(=O)n(-c3ccccc3)n2)CC1	–	–	–	–	–
1460	28	52.3	CC1CCN(CCCOc2ccc(=O)n(-c3ccccc3)n2)CC1	–	–	–	–	–
1100	35	31.4	CC1CCN(CCCOc2ccc(=O)n(-c3ccc(Cl)cc3Cl)n2)CC1	–	–	–	–	–
870	60	14.5	CC1CCN(CCCOc2ccc(=O)n(-c3cc(Cl)ccc3Cl)n2)CC1	–	–	–	–	–
1370	222	6.2	CC1CC(C)CN(CCCCOc2ccc(=O)n(-c3ccccc3)n2)C1 (stereo not given)	–	–	–	–	–

Ki [1] [nM]	Ki [2] [nM]	Ratio Ki (Cavia porcellus)	SMILES	IC50 [3] [nM]	LD50 at 24 h [4] [mg/kg]	Time (Mus musculus [5]) [s]	Time (Mus musculus [6]) [s]	Activity (Mus musculus [7])
1200	55	21.8	CC1CCN(CCCOc2ccc(=O)n(-c3cccc(Cl)c3Cl)n2)CC1	–	–	–	–	–
818	108	7.57	CN(C)CCCOc1ccc(=O)n(-c2ccccc2)n1	–	–	–	–	–
> 2000	> 2000	–	O=c1ccc(OCCN2CCCCC2)nn1-c1ccccc1	–	–	–	–	–
913	84.1	10.8	CC1CCN(CCCOc2ccc(=O)n(-c3ccc4ccccc4c3)n2)CC1	–	–	–	–	–
1820	46	39.6	CC1CC(C)CN(CCCOc2ccc(=O)n(-c3ccccc3)n2)C1 (stereo not given)	–	–	–	–	–
1510	140	10.8	O=c1c2ccccc2c(OCCCN2CCCCC2)nn1-c1ccc(Cl)c(Cl)c1	–	–	–	–	–
1120	98.1	11.4	CC(C)N(CCCOc1ccc(=O)n(-c2ccccc2)n1)C(C)C	–	–	–	–	–
> 2000	> 2000	–	O=c1ccc(OCCCN2CCCCC2)nn1C1CCCC1	–	–	–	–	–
1170	96.5	12.1	CCN(CC)CCCOc1ccc(=O)n(-c2ccccc2)n1	–	–	–	–	–
895	74.1	12.1	O=c1ccc(OCCCN2CCCCC2)nn1-c1ccc2ccccc2c1	–	–	–	–	–
1720	124	13.9	O=c1ccc(OCCCCN2CCCCC2)nn1-c1ccccc1	–	–	–	–	–
> 2000	580	–	O=C1CCN(CCCOc2ccc(=O)n(-c3ccccc3)n2)CC1	–	–	–	–	–
458	35.5	12.9	O=c1ccc(OCCCN2CCCC2)nn1-c1ccccc1	–	–	–	–	–
> 2000	–	–	Cc1cc(OCCN2CCOCC2)nn1-c1ccc2ccccc2c1	–	–	–	–	Toxic
376	31.7	11.9	CN1CCN(CCCOc2ccc(=O)n(-c3ccccc3)n2)CC1	–	–	–	–	–
1620	19.8	81.7	CC1CCN(CCCOc2ccc(=O)n(-c3ccc(F)cc3)n2)CC1	–	–	–	–	–
1320	43	30.7	CC1CCN(CCCOc2ccc(=O)n(-c3cc(Cl)cc(Cl)c3)n2)CC1	–	–	–	–	–

SMILES	Ki [1] [nM]	Ki [2] [nM]	Ratio Ki (Cavia porcellus)	IC50 [3] [nM]	LD50 at 24 h [4] [mg/kg]	Time (Mus musculus [5]) [s]	Time (Mus musculus [6]) [s]	Activity (Mus musculus [7])
O=c1ccc(OCCCN2CCCCC2)nn1-c1ccc(F)c(Cl)c1	1580	10	158	980	900	–	–	–
CC1CCN(CCCOc2ccc(=O)n(-c3ccc(Cl)c(Cl)c3)n2)CC1	1740	5	348	1460	575	–	–	–
CC1CCN(CCCOc2ccc(=O)n(-c3ccc(F)c(F)c3)n2)CC1	1700	15	113	2680	1300	59.65	56.43	–
O=c1ccc(OCCCN2CCCCC2)nn1-c1ccc(F)c(F)c1	1910	8	–	–	780	–	–	–
CC1CCN(CCCOc2ccc(=O)n(-c3ccc(F)c(Cl)c3)n2)CC1	1630	10	163	2160	1530	59.65	56.43	–
O=c1ccc(OCCCN2CCCCC2)nn1-c1ccc(Cl)cc1	1570	9.8	160	1450	754	–	–	–
CC1CCN(CCCOc2ccc(=O)n(-c3ccc(Cl)cc3)n2)CC1	1780	9.5	–	–	717	–	–	–

— ChEMBL document CHEMBL3804799, “Synthesis and Biological Evaluation of Novel σ1 Receptor Ligands for Treating Neuropathic Pain: 6-Hydroxypyridazinones” (J Med Chem, 2016)
